Source: ChEMBL document CHEMBL3217692, “Synthesis and cytotoxicity evaluation of novel pyrido[3,4-d]pyrimidine derivatives as potential anticancer agents” (2012)

Assays:
Type in all cases: functional
[1] = system: NCI-H322M; assay: Cytotoxicity against human NCI-H322M cells assessed as cell growth at 10 uM after 48 hrs by sulforhodamine B assay relative to control; conditions: read-out: Activity
In short: (§1)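 Adherent cells were grown in RPMI 1640 with 5% FBS and 2 mM L-glutamine, seeded at 5000–40 000 cells/well by doubling time, and held 24 h at 37 °C, 5% CO2 before drug. Time-zero plates were TCA-fixed. Compound in DMSO, single dose 10 μM, 48 h. Cells were fixed with cold TCA (final 10%, 60 min, 4 °C) and stained with 0.4% SRB. Bound dye was dissolved in 10 mM Tris base and read at 515 nm. Percent growth was derived from time-zero, control and treated absorbances.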

[2] = system: NCI-H522; assay: Cytotoxicity against human NCI-H522 cells assessed as cell growth at 10 uM after 48 hrs by sulforhodamine B assay relative to control; conditions: NCI-H522, 48 h, read-out: Activity; in short: as §1
[3] = Cytotoxicity against human EKVX cells assessed as cell growth at 10 uM after 48 hrs by sulforhodamine B assay relative to control; conditions: read-out: Activity; in short: as §1
[4] = system: COLO 205; assay: Cytotoxicity against human COLO205 cells assessed as cell growth at 10 uM after 48 hrs by sulforhodamine B assay relative to control; conditions: COLO 205, 48 h, read-out: Activity; in short: as §1
[5] = Cytotoxicity against human UO31 cells assessed as cell growth at 10 uM after 48 hrs by sulforhodamine B assay relative to control; conditions: UO-31, 48 h, read-out: Activity
In short: (§2)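 NCI-60 single-dose screen. Cells were grown in RPMI 1640 with 5% FBS and 2 mM L-glutamine, seeded at 5000–40 000 cells/well according to doubling time, and pre-incubated 24 h at 37 °C, 5% CO2. Time-zero plates were TCA-fixed at dosing. Compound in DMSO was given at 10 μM for 48 h. Cells were then fixed in cold TCA, stained with 0.4% SRB, solubilised in 10 mM Tris base and read at 515 nm. Growth % was calculated from time-zero, control and treated absorbances.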

[6] = system: SF-268; assay: Cytotoxicity against human SF268 cells assessed as cell growth at 10 uM after 48 hrs by sulforhodamine B assay relative to control; conditions: SF-268, 48 h, read-out: Activity; in short: as §1
[7] = system: M14; assay: Cytotoxicity against human M14 cells assessed as cell growth at 10 uM after 48 hrs by sulforhodamine B assay relative to control; conditions: M14, 48 h, read-out: Activity; in short: as §1
[8] = system: U-251; assay: Cytotoxicity against human U251 cells assessed as cell growth at 10 uM after 48 hrs by sulforhodamine B assay relative to control; conditions: U-251, 48 h, read-out: Activity; in short: as §2
[9] = system: A549; assay: Cytotoxicity against human A549 cells assessed as cell growth at 10 uM after 48 hrs by sulforhodamine B assay relative to control; conditions: A549, 48 h, read-out: Activity; in short: as §1
[10] = system: RXF 393; assay: Cytotoxicity against human RXF393 cells assessed as cell growth at 10 uM after 48 hrs by sulforhodamine B assay relative to control; conditions: RXF 393, 48 h, read-out: Activity; in short: as §1
[11] = system: NCI-H460; assay: Cytotoxicity against human NCI-H460 cells assessed as cell growth at 10 uM after 48 hrs by sulforhodamine B assay relative to control; conditions: NCI-H460, 48 h, read-out: Activity; in short: as §1
[12] = system: SK-MEL-5; assay: Cytotoxicity against human SK-MEL-5 cells assessed as cell growth at 10 uM after 48 hrs by sulforhodamine B assay relative to control; conditions: SK-MEL-5, 48 h, read-out: Activity; in short: as §1
[13] = system: SK-MEL-28; assay: Cytotoxicity against human SK-MEL-28 cells assessed as cell growth at 10 uM after 48 hrs by sulforhodamine B assay relative to control; conditions: SK-MEL-28, 48 h, read-out: Activity; in short: as §1
[14] = Cytotoxicity against human OVCAR4 cells assessed as cell growth at 10 uM after 48 hrs by sulforhodamine B assay relative to control; conditions: OVCAR-4, 48 h, read-out: Activity; in short: as §1
[15] = Cytotoxicity against human UACC62 cells assessed as cell growth at 10 uM after 48 hrs by sulforhodamine B assay relative to control; conditions: UACC-62, 48 h, read-out: Activity; in short: as §2
[16] = system: MOLT-4; assay: Cytotoxicity against human MOLT4 cells assessed as cell growth at 10 uM after 48 hrs by sulforhodamine B assay relative to control; conditions: MOLT-4, 48 h, read-out: Activity
In short: (§3)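 Suspension lines were cultured in RPMI 1640 with 5% FBS and 2 mM L-glutamine, plated at 5000–40 000 cells/well and preincubated 24 h (37 °C, 5% CO2). Compound in DMSO was given at a single 10 μM dose for 48 h. Settled cells were fixed with 80% TCA (final 16%), then stained with SRB and read at 515 nm. Growth percentage was taken relative to time-zero and untreated control absorbances.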

[17] = system: ACHN; assay: Cytotoxicity against human ACHN cells assessed as cell growth at 10 uM after 48 hrs by sulforhodamine B assay relative to control; conditions: read-out: Activity; in short: as §1
[18] = system: KM12; assay: Cytotoxicity against human KM12 cells assessed as cell growth at 10 uM after 48 hrs by sulforhodamine B assay relative to control; conditions: KM12, 48 h, read-out: Activity; in short: as §1
[19] = system: MDA-MB-231; assay: Cytotoxicity against human MDA-MB-231 cells assessed as cell growth at 10 uM after 48 hrs by sulforhodamine B assay relative to control; conditions: MDA-MB-231, 48 h, read-out: Activity; in short: as §1
[20] = system: A498; assay: Cytotoxicity against human A498 cells assessed as cell growth at 10 uM after 48 hrs by sulforhodamine B assay relative to control; conditions: A498, 48 h, read-out: Activity; in short: as §1
[21] = system: PC-3; assay: Cytotoxicity against human PC3 cells assessed as cell growth at 10 uM after 48 hrs by sulforhodamine B assay relative to control; conditions: PC-3, 48 h, read-out: Activity; in short: as §1
[22] = system: NCI-H23; assay: Cytotoxicity against human NCI-H23 cells assessed as cell growth at 10 uM after 48 hrs by sulforhodamine B assay relative to control; conditions: NCI-H23, 48 h, read-out: Activity; in short: as §1
[23] = system: SR; assay: Cytotoxicity against human SR cells assessed as cell growth at 10 uM after 48 hrs by sulforhodamine B assay relative to control; conditions: read-out: Activity; in short: as §3
[24] = system: MCF7; assay: Cytotoxicity against human MCF7 cells assessed as cell growth at 10 uM after 48 hrs by sulforhodamine B assay relative to control; conditions: MCF7, 48 h, read-out: Activity; in short: as §1
[25] = Cytotoxicity against human Hs 578T cells assessed as cell growth at 10 uM after 48 hrs by sulforhodamine B assay relative to control; conditions: read-out: Activity; in short: as §1
[26] = system: HT-29; assay: Cytotoxicity against human HT-29 cells assessed as cell growth at 10 uM after 48 hrs by sulforhodamine B assay relative to control; conditions: HT-29, 48 h, read-out: Activity; in short: as §1
[27] = system: SF-295; assay: Cytotoxicity against human SF295 cells assessed as cell growth at 10 uM after 48 hrs by sulforhodamine B assay relative to control; conditions: SF-295, 48 h, read-out: Activity; in short: as §1
[28] = system: SK-MEL-2; assay: Cytotoxicity against human SK-MEL-2 cells assessed as cell growth at 10 uM after 48 hrs by sulforhodamine B assay relative to control; conditions: SK-MEL-2, 48 h, read-out: Activity; in short: as §1

COc1nccc2c(-c3cccc(F)c3)nc(N)nc12
growth at 10 µM [1]: 112% | growth at 10 µM [2]: 78.6% | growth at 10 µM [3]: 104% | growth at 10 µM [4]: 109% | growth at 10 µM [5]: 109% | growth at 10 µM [6]: 108% | growth at 10 µM [7]: 118% | growth at 10 µM [8]: 94.9% | growth at 10 µM [9]: 94.7% | growth at 10 µM [10]: 101% | growth at 10 µM [11]: 112% | growth at 10 µM [12]: 108% | growth at 10 µM [13]: 97% | growth at 10 µM [14]: 97.6% | growth at 10 µM [15]: 101% | growth at 10 µM [16]: 77.8% | growth at 10 µM [17]: 99.7% | growth at 10 µM [18]: 104% | growth at 10 µM [19]: 107% | growth at 10 µM [20]: 88.5% | growth at 10 µM [21]: 93% | growth at 10 µM [22]: 104% | growth at 10 µM [23]: 111% | growth at 10 µM [24]: 39.2% | growth at 10 µM [25]: 103% | growth at 10 µM [26]: 96.4% | growth at 10 µM [27]: 97.5% | growth at 10 µM [28]: 89.5%
